Test results from ChEMBL document CHEMBL3576819, “Design, synthesis, biological evaluation and molecular docking studies of phenylpropanoid derivatives as potent anti-hepatitis B virus agents” (Eur J Med Chem, 2015).

Tests used:
[1] = test system: Hepatitis B virus; experiment: Antiviral activity against Hepatitis B virus infected in human HepG2.2.15 cells assessed as cell survival at 150 uM after 9 days (reference value: 100%); format: functional; details: HepG2 2.2.15, 216 h
In short: (§1)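 HepG2.2.15 cells (MEM, 10% FBS, 380 µg/ml G418, 37 °C, 5% CO2) seeded at 1×10^5 cells/ml, cultured 24 h, then exposed to various drug concentrations; drug-containing medium renewed every 3 d. OD read at 450 nm after 9 days; percent cell death calculated; CC50 = concentration killing 50% of cells. Means of at least two experiments.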

[2] = test system: Hepatitis B virus; experiment: Antiviral activity against Hepatitis B virus infected in human HepG2.2.15 cells assessed as inhibition of HBsAg secretion at 37.5 uM after 6 days by ELISA; format: functional; details: HepG2 2.2.15, 144 h
In short: (§2)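 HepG2.2.15 cells (MEM, 10% FBS, 380 µg/ml G418) seeded at 1×10^5 cells/ml, held 24 h at 37 °C, then treated with various drug concentrations; medium with drug renewed every 3 d for up to 9 d. Culture medium sampled on days 3, 6 and 9, stored at -20 °C, and assayed for secreted antigen. Lamivudine as positive control; IC50 = 50% inhibition of secretion; means of at least two experiments.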

[3] = test system: Hepatitis B virus; experiment: Antiviral activity against Hepatitis B virus infected in human HepG2.2.15 cells assessed as inhibition of HBeAg secretion at 37.5 uM after 9 days by ELISA; format: functional; details: HepG2 2.2.15, 216 h; in short: as §2
[4] = test system: Hepatitis B virus; experiment: Antiviral activity against Hepatitis B virus infected in human HepG2.2.15 cells assessed as inhibition of HBeAg secretion at 37.5 uM after 6 days by ELISA; format: functional; details: HepG2 2.2.15, 144 h; in short: as §2
[5] = test system: Hepatitis B virus; experiment: Antiviral activity against Hepatitis B virus infected in human HepG2.2.15 cells assessed as inhibition of HBsAg secretion at 37.5 uM after 9 days by ELISA; format: functional; details: HepG2 2.2.15, 216 h; in short: as §2
[6] = test system: Hepatitis B virus; experiment: Antiviral activity against Hepatitis B virus infected in human HepG2.2.15 cells assessed as inhibition of HBeAg secretion at 75 uM after 3 days by ELISA; format: functional; details: HepG2 2.2.15, 72 h; in short: as §2
[7] = test system: Hepatitis B virus; experiment: Antiviral activity against Hepatitis B virus infected in human HepG2.2.15 cells assessed as cell survival at 300 uM after 9 days (reference value: 100%); format: functional; details: HepG2 2.2.15, 216 h; in short: as §1
[8] = test system: Hepatitis B virus; experiment: Antiviral activity against Hepatitis B virus infected in human HepG2.2.15 cells assessed as inhibition of HBsAg secretion at 300 uM after 9 days by ELISA; format: functional; details: HepG2 2.2.15, 216 h; in short: as §2
[9] = test system: Hepatitis B virus; experiment: Antiviral activity against Hepatitis B virus infected in human HepG2.2.15 cells assessed as inhibition of HBeAg secretion at 150 uM after 3 days by ELISA; format: functional; details: HepG2 2.2.15, 72 h; in short: as §2
[10] = test system: Hepatitis B virus; experiment: Antiviral activity against Hepatitis B virus infected in human HepG2.2.15 cells assessed as inhibition of HBsAg secretion by ELISA; format: functional, organism-based; details: HepG2 2.2.15; in short: as §2
[11] = test system: Hepatitis B virus; experiment: Antiviral activity against Hepatitis B virus infected in human HepG2.2.15 cells assessed as inhibition of HBsAg secretion at 150 uM after 3 days by ELISA; format: functional; details: HepG2 2.2.15, 72 h; in short: as §2
[12] = test system: Hepatitis B virus; experiment: Antiviral activity against Hepatitis B virus infected in human HepG2.2.15 cells assessed as inhibition of HBsAg secretion at 300 uM after 6 days by ELISA; format: functional; details: HepG2 2.2.15, 144 h; in short: as §2
[13] = Selectivity index, ratio of CC50 for human HepG2.2.15 cells to IC50 for Hepatitis B virus infected in human HepG2.2.15 cells assessed as inhibition of HBsAg secretion; format: functional
In short: (§3)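 Selectivity index computed as CC50/IC50, with CC50 from cell death of HepG2.2.15 cells after 9 days of treatment (OD 450 nm) and IC50 from 50% inhibition of HBeAg or HBsAg secretion in the same cells; medium with drug renewed every 3 d.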

[14] = test system: Hepatitis B virus; experiment: Antiviral activity against Hepatitis B virus infected in human HepG2.2.15 cells assessed as inhibition of HBsAg secretion at 75 uM after 9 days by ELISA; format: functional; details: HepG2 2.2.15, 216 h; in short: as §2
[15] = test system: Hepatitis B virus; experiment: Antiviral activity against Hepatitis B virus infected in human HepG2.2.15 cells assessed as inhibition of HBsAg secretion at 150 uM after 9 days by ELISA; format: functional; details: HepG2 2.2.15, 216 h; in short: as §2
[16] = test system: Hepatitis B virus; experiment: Antiviral activity against Hepatitis B virus infected in human HepG2.2.15 cells assessed as inhibition of HBsAg secretion at 75 uM after 6 days by ELISA; format: functional; details: HepG2 2.2.15, 144 h; in short: as §2
[17] = test system: Hepatitis B virus; experiment: Antiviral activity against Hepatitis B virus infected in human HepG2.2.15 cells assessed as inhibition of HBsAg secretion at 37.5 uM after 3 days by ELISA; format: functional; details: HepG2 2.2.15, 72 h; in short: as §2
[18] = Cytotoxicity against human HepG2.2.15 cells assessed as cell death after 9 days by MTT assay; format: cell-based, HepG2 2.2.15; in short: as §1
[19] = test system: Hepatitis B virus; experiment: Antiviral activity against Hepatitis B virus infected in human HepG2.2.15 cells assessed as inhibition of HBeAg secretion by ELISA; format: functional, organism-based; details: HepG2 2.2.15; in short: as §2
[20] = test system: Hepatitis B virus; experiment: Antiviral activity against Hepatitis B virus infected in human HepG2.2.15 cells assessed as inhibition of HBeAg secretion at 150 uM after 9 days by ELISA; format: functional; details: HepG2 2.2.15, 216 h; in short: as §2
[21] = test system: Hepatitis B virus; experiment: Antiviral activity against Hepatitis B virus infected in human HepG2.2.15 cells assessed as cell survival at 75 uM after 9 days (reference value: 100%); format: functional; details: HepG2 2.2.15, 216 h; in short: as §1
[22] = test system: Hepatitis B virus; experiment: Antiviral activity against Hepatitis B virus infected in human HepG2.2.15 cells assessed as inhibition of HBeAg secretion at 150 uM after 6 days by ELISA; format: functional; details: HepG2 2.2.15, 144 h; in short: as §2
[23] = test system: Hepatitis B virus; experiment: Antiviral activity against Hepatitis B virus infected in human HepG2.2.15 cells assessed as inhibition of HBeAg secretion at 300 uM after 9 days by ELISA; format: functional; details: HepG2 2.2.15, 216 h; in short: as §2
[24] = test system: Hepatitis B virus; experiment: Antiviral activity against Hepatitis B virus infected in human HepG2.2.15 cells assessed as inhibition of HBeAg secretion at 37.5 uM after 3 days by ELISA; format: functional; details: HepG2 2.2.15, 72 h; in short: as §2
[25] = test system: Hepatitis B virus; experiment: Antiviral activity against Hepatitis B virus infected in human HepG2.2.15 cells assessed as inhibition of HBeAg secretion at 300 uM after 6 days by ELISA; format: functional; details: HepG2 2.2.15, 144 h; in short: as §2
[26] = test system: Hepatitis B virus; experiment: Antiviral activity against Hepatitis B virus infected in human HepG2.2.15 cells assessed as inhibition of HBsAg secretion at 150 uM after 6 days by ELISA; format: functional; details: HepG2 2.2.15, 144 h; in short: as §2
[27] = test system: Hepatitis B virus; experiment: Antiviral activity against Hepatitis B virus infected in human HepG2.2.15 cells assessed as inhibition of HBsAg secretion at 300 uM after 3 days by ELISA; format: functional; details: HepG2 2.2.15, 72 h; in short: as §2
[28] = Selectivity index, ratio of CC50 for human HepG2.2.15 cells to IC50 for Hepatitis B virus infected in human HepG2.2.15 cells assessed as inhibition of HBeAg secretion; format: functional; in short: as §3
[29] = test system: Hepatitis B virus; experiment: Antiviral activity against Hepatitis B virus infected in human HepG2.2.15 cells assessed as inhibition of HBeAg secretion at 300 uM after 3 days by ELISA; format: functional; details: HepG2 2.2.15, 72 h; in short: as §2
[30] = test system: Hepatitis B virus; experiment: Antiviral activity against Hepatitis B virus infected in human HepG2.2.15 cells assessed as inhibition of HBsAg secretion at 75 uM after 3 days by ELISA; format: functional; details: HepG2 2.2.15, 72 h; in short: as §2
[31] = test system: Hepatitis B virus; experiment: Antiviral activity against Hepatitis B virus infected in human HepG2.2.15 cells assessed as cell survival at 37.5 uM after 9 days (reference value: 100%); format: functional; details: HepG2 2.2.15, 216 h; in short: as §1
[32] = test system: Hepatitis B virus; experiment: Antiviral activity against Hepatitis B virus infected in human HepG2.2.15 cells assessed as inhibition of HBeAg secretion at 75 uM after 6 days by ELISA; format: functional; details: HepG2 2.2.15, 144 h; in short: as §2
[33] = test system: Hepatitis B virus; experiment: Antiviral activity against Hepatitis B virus infected in human HepG2.2.15 cells assessed as inhibition of HBeAg secretion at 75 uM after 9 days by ELISA; format: functional; details: HepG2 2.2.15, 216 h; in short: as §2

IC50 [10]: 173 µM
IC50 [19]: 190 µM
Structure (SMILES): COc1cc(/C=C/C(=O)O/N=C/c2ccco2)cc(OC)c1OC
viability at 150 µM [1]: 93.2%
inhibition at 37.5 µM [2]: 15.2%
inhibition at 37.5 µM [3]: 25.4%
inhibition at 37.5 µM [4]: 17.9%
inhibition at 37.5 µM [5]: 15.8%
inhibition at 75 µM [6]: 13.2%
viability at 300 µM [7]: 76.1%
inhibition at 300 µM [8]: 60.8%
inhibition at 150 µM [9]: 22.6%
inhibition at 150 µM [11]: 23.7%
inhibition at 300 µM [12]: 50.1%
Ratio CC50/IC50 [13]: 6.06
inhibition at 75 µM [14]: 36%
inhibition at 150 µM [15]: 47.1%
inhibition at 75 µM [16]: 28.9%
inhibition at 37.5 µM [17]: 8.45%
CC50 at 216 h [18]: 1050 µM
inhibition at 150 µM [20]: 45.1%
viability at 75 µM [21]: 127%
inhibition at 150 µM [22]: 34.3%
inhibition at 300 µM [23]: 58%
inhibition at 37.5 µM [24]: 5.59%
inhibition at 300 µM [25]: 42.6%
inhibition at 150 µM [26]: 36.4%
inhibition at 300 µM [27]: 36.7%
Ratio CC50/IC50 [28]: 5.54
inhibition at 300 µM [29]: 29.2%
inhibition at 75 µM [30]: 16.2%
viability at 37.5 µM [31]: 133%
inhibition at 75 µM [32]: 25.8%
inhibition at 75 µM [33]: 35.6%
